From ChEMBL document CHEMBL4229333, “Effects of rigidity on the selectivity of protein kinase inhibitors” (Eur J Med Chem, 2018)
In brackets after ≈: the same amount, converted by molar mass.

Key:
[1] = Solubility of compound at 37 degC incubated for 24 hrs by HPLC method; assay type: physicochemical
[2] = Apparent permeability from apical to basolateral side in human Caco2 cells in absence of P-gp inhibitor by LC-MS/MS analysis; assay type: ADME, cell-based; conditions: Caco-2
Outline: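 Caco-2 monolayer permeability, measured apical-to-basolateral and basolateral-to-apical. Compound concentrations were quantified by LC-MS/MS, and apparent permeability coefficients (Papp, cm/s) were calculated from them.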

[3] = molecular target: Tyrosine-protein kinase ABL1 (Homo sapiens, UniProt P00519); assay: Inhibition of ABL1 (unknown origin) at 1 uM by mobility shift microfluidics platform based assay relative to control
[4] = molecular target: Aurora kinase A (Homo sapiens) (UniProt O14965); assay: Inhibition of AURORA-A (unknown origin) at 1 uM by mobility shift microfluidics platform based assay relative to control
[5] = molecular target: Aurora kinase C (Homo sapiens) (UniProt Q9UQB9); assay: Inhibition of AURORA-C (unknown origin) at 1 uM by mobility shift microfluidics platform based assay relative to control
[6] = molecular target: Tyrosine-protein kinase Blk (Homo sapiens) (UniProt P51451); assay: Inhibition of BLK (unknown origin) at 1 uM by mobility shift microfluidics platform based assay relative to control
[7] = molecular target: Calcium/calmodulin-dependent protein kinase type II subunit beta (Homo sapiens) (UniProt Q13554); assay: Inhibition of CAMK2B (unknown origin) at 1 uM by mobility shift microfluidics platform based assay relative to control
[8] = molecular target: Calcium/calmodulin-dependent protein kinase type II subunit gamma (Homo sapiens) (UniProt Q13555); assay: Inhibition of CAMK2G (unknown origin) at 1 uM by mobility shift microfluidics platform based assay relative to control
Homo sapiens = species on record: Homo sapiens; assay: Inhibition of CDK/cyclin D3 (unknown origin) at 1 uM by mobility shift microfluidics platform based assay relative to control
[9] = molecular target: Casein kinase I isoform gamma-1 (Homo sapiens) (UniProt Q9HCP0); assay: Inhibition of CK1-gamma1 (unknown origin) at 1 uM by mobility shift microfluidics platform based assay relative to control
[10] = molecular target: Casein kinase I isoform gamma-2 (Homo sapiens) (UniProt P78368); assay: Inhibition of CK1-gamma2 (unknown origin) at 1 uM by mobility shift microfluidics platform based assay relative to control
[11] = molecular target: Dual specificity protein kinase CLK3 (Homo sapiens) (UniProt P49761); assay: Inhibition of CLK3 (unknown origin) at 1 uM by mobility shift microfluidics platform based assay relative to control
[12] = molecular target: Ephrin type-B receptor 3 (Homo sapiens) (UniProt P54753); assay: Inhibition of EPH-B3 (unknown origin) at 1 uM by mobility shift microfluidics platform based assay relative to control
[13] = molecular target: Receptor tyrosine-protein kinase erbB-4 (Homo sapiens) (UniProt Q15303); assay: Inhibition of ERB-B4 (unknown origin) at 1 uM by mobility shift microfluidics platform based assay relative to control
[14] = molecular target: Serine/threonine-protein kinase LATS2 (Homo sapiens) (UniProt Q9NRM7); assay: Inhibition of LATS2 (unknown origin) at 1 uM by mobility shift microfluidics platform based assay relative to control
[15] = molecular target: Serine/threonine-protein kinase Nek7 (Homo sapiens) (UniProt Q8TDX7); assay: Inhibition of NEK7 (unknown origin) at 1 uM by mobility shift microfluidics platform based assay relative to control
[16] = molecular target: Mitogen-activated protein kinase 13 (Homo sapiens) (UniProt O15264); assay: Inhibition of P38-delta (unknown origin) at 1 uM by mobility shift microfluidics platform based assay relative to control
[17] = molecular target: Serine/threonine-protein kinase PAK 3 (Homo sapiens) (UniProt O75914); assay: Inhibition of PAK3 (unknown origin) at 1 uM by mobility shift microfluidics platform based assay relative to control
[18] = molecular target: PAS domain-containing serine/threonine-protein kinase (Homo sapiens) (UniProt Q96RG2); assay: Inhibition of PASK (unknown origin) at 1 uM by mobility shift microfluidics platform based assay relative to control
[19] = molecular target: Protein kinase C eta type (Homo sapiens) (UniProt P24723); assay: Inhibition of PKC-eta (unknown origin) at 1 uM by mobility shift microfluidics platform based assay relative to control
[20] = molecular target: Serine/threonine-protein kinase PLK3 (Homo sapiens) (UniProt Q9H4B4); assay: Inhibition of PLK3 (unknown origin) at 1 uM by mobility shift microfluidics platform based assay relative to control
[21] = molecular target: MAP kinase-activated protein kinase 5 (Homo sapiens) (UniProt Q8IW41); assay: Inhibition of PRAK (unknown origin) at 1 uM by mobility shift microfluidics platform based assay relative to control
[22] = molecular target: cGMP-dependent protein kinase 2 (Homo sapiens) (UniProt Q13237); assay: Inhibition of PRKG2 (unknown origin) at 1 uM by mobility shift microfluidics platform based assay relative to control
[23] = molecular target: cAMP-dependent protein kinase catalytic subunit PRKX (Homo sapiens) (UniProt P51817); assay: Inhibition of PRKX (unknown origin) at 1 uM by mobility shift microfluidics platform based assay relative to control
[24] = molecular target: Tyrosine-protein kinase FRK (Homo sapiens) (UniProt P42685); assay: Inhibition of PTK5 (unknown origin) at 1 uM by mobility shift microfluidics platform based assay relative to control
[25] = molecular target: Protein-tyrosine kinase 2-beta (Homo sapiens) (UniProt Q14289); assay: Inhibition of PYK2 (unknown origin) at 1 uM by mobility shift microfluidics platform based assay relative to control
[26] = molecular target: Proto-oncogene tyrosine-protein kinase ROS (Homo sapiens) (UniProt P08922); assay: Inhibition of ROS (unknown origin) at 1 uM by mobility shift microfluidics platform based assay relative to control
[27] = molecular target: Serine/threonine-protein kinase Sgk3 (Homo sapiens) (UniProt Q96BR1); assay: Inhibition of SGK3 (unknown origin) at 1 uM by mobility shift microfluidics platform based assay relative to control
[28] = molecular target: Serine/threonine-protein kinase SIK2 (Homo sapiens) (UniProt Q9H0K1); assay: Inhibition of SNF1LK2 (unknown origin) at 1 uM by mobility shift microfluidics platform based assay relative to control
[29] = molecular target: TRAF2 and NCK-interacting protein kinase (Homo sapiens) (UniProt Q9UKE5); assay: Inhibition of TNIK (unknown origin) at 1 uM by mobility shift microfluidics platform based assay relative to control
[30] = molecular target: High affinity nerve growth factor receptor (Homo sapiens) (UniProt P04629); assay: Inhibition of TRKA (unknown origin) at 1 uM by mobility shift microfluidics platform based assay relative to control
[31] = molecular target: NT-3 growth factor receptor (Homo sapiens) (UniProt Q16288); assay: Inhibition of TRKC (unknown origin) at 1 uM by mobility shift microfluidics platform based assay relative to control
[32] = molecular target: Non-receptor tyrosine-protein kinase TYK2 (Homo sapiens) (UniProt P29597); assay: Inhibition of TYK2 (unknown origin) at 1 uM by mobility shift microfluidics platform based assay relative to control
[33] = molecular target: Tyrosine-protein kinase Yes (Homo sapiens) (UniProt P07947); assay: Inhibition of YES (unknown origin) at 1 uM by mobility shift microfluidics platform based assay relative to control

Chain of NT-3 growth factor receptor (Homo sapiens) (Q16288 32-839 limits assumed): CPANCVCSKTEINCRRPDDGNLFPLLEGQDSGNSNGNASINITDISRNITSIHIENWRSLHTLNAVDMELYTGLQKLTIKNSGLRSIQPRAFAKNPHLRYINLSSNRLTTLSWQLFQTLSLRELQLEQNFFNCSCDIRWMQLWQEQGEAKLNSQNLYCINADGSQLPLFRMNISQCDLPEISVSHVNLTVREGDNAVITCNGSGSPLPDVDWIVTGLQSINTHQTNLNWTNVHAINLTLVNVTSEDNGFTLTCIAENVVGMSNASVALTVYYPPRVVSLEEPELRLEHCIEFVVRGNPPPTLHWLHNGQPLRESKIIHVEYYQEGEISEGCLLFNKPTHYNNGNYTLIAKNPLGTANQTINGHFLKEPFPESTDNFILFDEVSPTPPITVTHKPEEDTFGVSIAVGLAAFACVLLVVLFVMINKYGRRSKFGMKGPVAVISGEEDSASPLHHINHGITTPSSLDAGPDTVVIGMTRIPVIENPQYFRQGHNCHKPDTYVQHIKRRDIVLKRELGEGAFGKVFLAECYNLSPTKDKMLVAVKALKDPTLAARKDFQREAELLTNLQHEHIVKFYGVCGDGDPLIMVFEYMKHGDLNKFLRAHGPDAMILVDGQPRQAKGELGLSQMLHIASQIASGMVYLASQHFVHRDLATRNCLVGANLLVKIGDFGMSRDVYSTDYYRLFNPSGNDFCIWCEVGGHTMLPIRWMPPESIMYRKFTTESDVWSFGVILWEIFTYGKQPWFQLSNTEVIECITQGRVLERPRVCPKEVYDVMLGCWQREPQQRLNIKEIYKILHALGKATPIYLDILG
Chain of PAS domain-containing serine/threonine-protein kinase (Homo sapiens) (Q96RG2 whole entry, the tested form may be a part): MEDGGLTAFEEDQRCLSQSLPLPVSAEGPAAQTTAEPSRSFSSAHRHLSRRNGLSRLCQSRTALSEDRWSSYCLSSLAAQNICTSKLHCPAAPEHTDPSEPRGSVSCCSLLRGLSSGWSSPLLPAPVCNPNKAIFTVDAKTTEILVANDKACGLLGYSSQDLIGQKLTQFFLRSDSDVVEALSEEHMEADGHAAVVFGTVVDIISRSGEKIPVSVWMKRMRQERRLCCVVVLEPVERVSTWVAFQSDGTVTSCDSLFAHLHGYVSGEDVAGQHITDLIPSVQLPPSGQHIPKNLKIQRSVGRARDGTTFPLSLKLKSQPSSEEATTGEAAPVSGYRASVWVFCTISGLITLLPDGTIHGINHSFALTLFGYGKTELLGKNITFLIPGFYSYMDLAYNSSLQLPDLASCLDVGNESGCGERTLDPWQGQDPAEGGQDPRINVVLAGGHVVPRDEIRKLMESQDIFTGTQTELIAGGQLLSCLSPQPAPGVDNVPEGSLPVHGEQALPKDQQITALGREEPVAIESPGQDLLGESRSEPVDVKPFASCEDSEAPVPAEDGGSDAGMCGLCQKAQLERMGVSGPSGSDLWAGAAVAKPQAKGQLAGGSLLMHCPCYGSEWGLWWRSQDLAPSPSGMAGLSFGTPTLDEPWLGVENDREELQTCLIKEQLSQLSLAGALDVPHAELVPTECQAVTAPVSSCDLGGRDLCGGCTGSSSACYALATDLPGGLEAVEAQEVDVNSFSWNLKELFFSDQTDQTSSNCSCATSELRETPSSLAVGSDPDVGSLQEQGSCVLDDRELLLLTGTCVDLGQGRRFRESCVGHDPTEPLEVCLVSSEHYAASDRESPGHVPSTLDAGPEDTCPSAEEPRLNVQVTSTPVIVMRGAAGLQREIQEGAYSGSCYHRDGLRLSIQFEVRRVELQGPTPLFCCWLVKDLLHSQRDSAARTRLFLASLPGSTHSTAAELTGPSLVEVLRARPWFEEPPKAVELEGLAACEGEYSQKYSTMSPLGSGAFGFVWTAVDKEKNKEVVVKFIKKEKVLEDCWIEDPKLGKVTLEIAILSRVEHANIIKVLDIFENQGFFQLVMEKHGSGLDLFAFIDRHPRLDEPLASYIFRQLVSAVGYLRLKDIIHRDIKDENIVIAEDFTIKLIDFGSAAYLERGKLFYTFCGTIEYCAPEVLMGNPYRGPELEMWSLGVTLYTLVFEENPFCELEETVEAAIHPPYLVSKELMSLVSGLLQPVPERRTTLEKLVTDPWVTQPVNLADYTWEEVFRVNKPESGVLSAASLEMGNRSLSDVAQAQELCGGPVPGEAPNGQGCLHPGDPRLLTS
Chain of Casein kinase I isoform gamma-2 (Homo sapiens) (P78368 whole entry, looked up, canonical isoform): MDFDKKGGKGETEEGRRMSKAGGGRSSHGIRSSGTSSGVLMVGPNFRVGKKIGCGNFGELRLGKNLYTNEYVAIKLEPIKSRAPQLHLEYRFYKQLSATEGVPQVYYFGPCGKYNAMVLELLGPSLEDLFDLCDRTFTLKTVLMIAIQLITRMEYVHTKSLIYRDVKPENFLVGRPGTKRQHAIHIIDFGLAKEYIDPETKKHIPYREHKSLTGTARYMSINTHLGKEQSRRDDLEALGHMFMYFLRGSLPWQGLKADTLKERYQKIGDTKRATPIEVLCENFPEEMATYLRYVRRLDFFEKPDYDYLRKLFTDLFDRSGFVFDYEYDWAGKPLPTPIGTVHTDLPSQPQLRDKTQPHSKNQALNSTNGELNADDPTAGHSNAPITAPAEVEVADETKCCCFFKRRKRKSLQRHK
Chain of Receptor tyrosine-protein kinase erbB-4 (Homo sapiens) (Q15303 whole entry): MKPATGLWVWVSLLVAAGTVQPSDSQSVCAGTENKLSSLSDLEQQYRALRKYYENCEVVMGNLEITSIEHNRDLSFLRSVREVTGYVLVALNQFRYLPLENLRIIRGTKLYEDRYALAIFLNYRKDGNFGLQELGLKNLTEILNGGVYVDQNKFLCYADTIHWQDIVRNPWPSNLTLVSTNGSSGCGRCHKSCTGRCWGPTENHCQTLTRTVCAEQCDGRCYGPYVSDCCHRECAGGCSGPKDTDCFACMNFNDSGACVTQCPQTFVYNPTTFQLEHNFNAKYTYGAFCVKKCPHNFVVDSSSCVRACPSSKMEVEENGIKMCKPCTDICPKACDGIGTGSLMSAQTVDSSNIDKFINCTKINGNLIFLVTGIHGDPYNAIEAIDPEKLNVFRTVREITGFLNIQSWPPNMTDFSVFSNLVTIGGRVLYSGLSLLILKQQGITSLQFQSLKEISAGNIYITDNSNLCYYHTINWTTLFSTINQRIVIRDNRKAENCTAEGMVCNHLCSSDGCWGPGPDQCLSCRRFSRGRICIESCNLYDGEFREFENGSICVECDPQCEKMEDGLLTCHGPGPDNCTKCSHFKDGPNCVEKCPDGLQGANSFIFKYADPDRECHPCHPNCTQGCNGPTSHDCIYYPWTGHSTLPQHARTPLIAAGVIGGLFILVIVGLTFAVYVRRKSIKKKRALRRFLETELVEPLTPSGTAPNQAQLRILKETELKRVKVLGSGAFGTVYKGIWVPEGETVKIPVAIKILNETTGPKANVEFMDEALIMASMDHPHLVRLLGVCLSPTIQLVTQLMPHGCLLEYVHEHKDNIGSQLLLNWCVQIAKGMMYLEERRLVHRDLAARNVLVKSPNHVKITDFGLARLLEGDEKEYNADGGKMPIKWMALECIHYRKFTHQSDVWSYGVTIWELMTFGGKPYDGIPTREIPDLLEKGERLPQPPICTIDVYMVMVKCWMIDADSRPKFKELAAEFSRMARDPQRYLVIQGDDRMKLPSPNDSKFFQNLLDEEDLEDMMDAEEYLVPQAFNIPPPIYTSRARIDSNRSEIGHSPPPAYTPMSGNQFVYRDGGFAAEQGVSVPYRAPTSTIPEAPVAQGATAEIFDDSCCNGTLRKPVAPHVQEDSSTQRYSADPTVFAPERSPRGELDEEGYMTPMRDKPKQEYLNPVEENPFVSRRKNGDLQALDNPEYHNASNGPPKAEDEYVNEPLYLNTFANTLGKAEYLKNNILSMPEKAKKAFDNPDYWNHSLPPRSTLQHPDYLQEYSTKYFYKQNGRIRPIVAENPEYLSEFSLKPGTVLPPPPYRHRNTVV
Chain of Serine/threonine-protein kinase Sgk3 (Homo sapiens) (Q96BR1 whole entry): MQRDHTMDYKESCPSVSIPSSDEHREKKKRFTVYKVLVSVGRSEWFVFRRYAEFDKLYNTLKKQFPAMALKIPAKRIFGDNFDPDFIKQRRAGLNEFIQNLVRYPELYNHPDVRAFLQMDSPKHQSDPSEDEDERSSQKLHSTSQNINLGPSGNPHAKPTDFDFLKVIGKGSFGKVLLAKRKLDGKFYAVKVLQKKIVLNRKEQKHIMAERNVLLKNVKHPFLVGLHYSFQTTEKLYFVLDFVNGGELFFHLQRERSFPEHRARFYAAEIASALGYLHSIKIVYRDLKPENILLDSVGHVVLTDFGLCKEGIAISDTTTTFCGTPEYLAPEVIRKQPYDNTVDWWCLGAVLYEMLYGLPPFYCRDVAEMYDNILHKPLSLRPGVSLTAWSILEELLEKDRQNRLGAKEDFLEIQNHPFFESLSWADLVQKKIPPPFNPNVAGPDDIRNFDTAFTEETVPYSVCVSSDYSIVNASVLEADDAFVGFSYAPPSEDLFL
Chain of Serine/threonine-protein kinase Nek7 (Homo sapiens) (Q8TDX7 whole entry, looked up): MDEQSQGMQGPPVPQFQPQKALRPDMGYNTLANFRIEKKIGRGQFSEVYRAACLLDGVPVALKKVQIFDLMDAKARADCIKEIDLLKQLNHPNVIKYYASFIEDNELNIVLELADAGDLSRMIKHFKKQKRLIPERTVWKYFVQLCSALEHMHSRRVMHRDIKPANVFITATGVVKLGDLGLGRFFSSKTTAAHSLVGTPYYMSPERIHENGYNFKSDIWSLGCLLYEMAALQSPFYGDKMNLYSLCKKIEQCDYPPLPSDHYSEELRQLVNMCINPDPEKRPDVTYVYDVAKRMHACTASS
Chain of Aurora kinase C (Homo sapiens) (Q9UQB9 whole entry): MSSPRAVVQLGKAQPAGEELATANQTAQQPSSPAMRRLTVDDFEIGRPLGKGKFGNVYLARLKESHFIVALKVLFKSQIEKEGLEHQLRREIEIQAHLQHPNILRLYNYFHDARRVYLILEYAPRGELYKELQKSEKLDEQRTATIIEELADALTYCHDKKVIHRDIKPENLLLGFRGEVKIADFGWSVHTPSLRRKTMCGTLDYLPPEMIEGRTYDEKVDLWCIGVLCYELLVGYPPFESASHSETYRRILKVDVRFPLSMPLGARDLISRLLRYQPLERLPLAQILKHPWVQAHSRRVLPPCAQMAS

solubility at 24 h [1] [µM]	Papp A→B [2] [×10⁻⁶ cm/s]	inhibition [3] [%]	inhibition [4] [%]	inhibition [5] [%]	inhibition [6] [%]	inhibition [7] [%]	inhibition [8] [%]	inhibition (Homo sapiens) [%]	inhibition [9] [%]	inhibition [10] [%]	inhibition [11] [%]	inhibition [12] [%]	inhibition [13] [%]	inhibition [14] [%]	inhibition [15] [%]	inhibition [16] [%]	inhibition [17] [%]	inhibition [18] [%]	inhibition [19] [%]	Compound	further results
161 (≈ 74.8 µg/mL)	0.5	98	90	33	95	1	0	8	9	1	-1	98	88	0	1	0	2	-4	-5	CC(C)n1nc(C#Cc2cccc(NC(=O)c3cccc(C(F)(F)F)c3)c2)c2c(N)ncnc21	inhibition [20]: 3%; inhibition [21]: -1%; inhibition [22]: 24%; inhibition [23]: 2%; inhibition [24]: 95%; inhibition [25]: 74%; inhibition [26]: 18%; inhibition [27]: -2%; inhibition [28]: 7%; inhibition [29]: 71%; inhibition [30]: 22%; inhibition [31]: 59%; inhibition [32]: 31%; inhibition [33]: 101%
60 (≈ 28.3 µg/mL)	0.8	96	29	-2	57	5	2	1	-5	2	6	86	4	-2	-2	2	1	1	2	CC(C)n1nc(C#Cc2cccc3cc(-c4cccc(C(F)(F)F)c4)ncc23)c2c(N)ncnc21	inhibition [20]: 0%; inhibition [21]: 7%; inhibition [22]: 9%; inhibition [23]: -4%; inhibition [24]: 18%; inhibition [25]: 1%; inhibition [26]: 5%; inhibition [27]: -3%; inhibition [28]: 10%; inhibition [29]: 4%; inhibition [30]: 2%; inhibition [31]: 14%; inhibition [32]: 2%; inhibition [33]: 88%
